Our source for the folding enthalpy and Tm values is the array DNA melting data of Ke et al. (doi:10.1101/2024.01.08.574731).

Data set [1] in a line: folding enthalpy; higher = less favourable; fluorescence melt of hairpins on a sequencing array, two-state fit. The settings on record: sodium 0.088 M. In outline: (§1)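 Cy3 signals were normalised both to pre-quench Cy3 and to control constructs. They came from library hairpins carrying annealed Cy3 and quencher oligos on a sequenced MiSeq flow cell, imaged in 50 mM Na-HEPES pH 8.0, 25 mM NaCl, in 2.5 °C steps up to 60 °C. Bootstrapped two-state fits gave melting temperature and folding enthalpy, and four replicates were combined by inverse variance. Fitted temperatures were then raised by 9.35 °C to match UV melts.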

Data set [2] can be described thus: melting temperature; fluorescence melt of hairpins on a sequencing array, two-state fit, raised by 9.35 °C to match UV melts. The conditions noted are these: sodium 0.088 M. Summed up: as §1

Consider GATAGAGGAAACTCTACC (.(((((....))))).), for which, in data set [1], the folding enthalpy is -12.6 kcal/mol. For the same sequence, the Tm in data set [2] is 23.5 °C.
On the same counts, the results for GATAGCGAAAGCTAAATC ((((((....)))..))) are -8.92 kcal/mol and 27.7 °C.
For the sequence GATAGCGAAAGCTGATC ((((((....))).))), the folding enthalpy in data set [1] was -13.2 kcal/mol. In data set [2], the Tm is 38.9 °C.
Taken in the same sequence, the figures for GATAGCGGAAACGCCATC (((.(((....))).))) were -15.5 kcal/mol and 35.1 °C.
Taken in the same sequence, the figures for GATAGGCGAAAGCCAATC (((.(((....))).))) were -19 kcal/mol and 43 °C.
Turning to GATAGGGGAAACCCTACC (.(((((....))))).), the folding enthalpy in data set [1] was -16.8 kcal/mol. The Tm in data set [2] amounted to 31.1 °C.
Consider GATAGGGGAAACCCTGTC ((.((((....)))).)), for which the folding enthalpy in data set [1] was -25.4 kcal/mol. Moreover, in data set [2], the Tm came to 43.7 °C.
With GATATCGGAAACGACATC (((.(((....))).))), in data set [1], the folding enthalpy was -27.9 kcal/mol. For the same sequence, the Tm in data set [2] turned out to be 32.7 °C.
Consider GATATGGGAAACCATGTC ((.((((....)))).)), for which the folding enthalpy in data set [1] is -29 kcal/mol. Moreover, in data set [2], the Tm worked out at 41.8 °C.
On to GATATGGGAAACTATATC (((((.(....).))))), for which the folding enthalpy in data set [1] is -23.2 kcal/mol. The Tm in data set [2] came out at 33.8 °C.
On the same counts, the results for GATCAAAAAATTGATC ((((((....)))))) are -17.5 kcal/mol and 32.4 °C.
In the case of GATCAAAAATTTGATC ((((((....)))))), in data set [1], the folding enthalpy was -28.7 kcal/mol. The Tm in data set [2] amounted to 39 °C.
On the same counts, the results for GATCAAAATATTGATC ((((((....)))))) are -26.6 kcal/mol and 38.6 °C.
For GATCAAACCATTGATC ((((((....)))))), the folding enthalpy in data set [1] is -31.2 kcal/mol. Further, in data set [2], the Tm is 42.1 °C.
Taken in the same sequence, the figures for GATCAAACCGTTGATC ((((((....)))))) were -30.6 kcal/mol and 42 °C.
Taken in the same sequence, the figures for GATCAAACTATTGATC ((((((....)))))) were -30.1 kcal/mol and 40.3 °C.
Taken in the same sequence, the figures for GATCAAACTGTTGATC ((((((....)))))) were -25.7 kcal/mol and 41 °C.
On to GATCAAAGACTTGATC ((((((....)))))), for which, in data set [1], the folding enthalpy is -25.1 kcal/mol. Moreover, the Tm in data set [2] worked out at 39.2 °C.
Taken in the same sequence, the figures for GATCAAAGCATTGATC ((((((....)))))) were -36.8 kcal/mol and 43.7 °C.
Take GATCAAAGGATTGATC ((((((....)))))): in data set [1], the folding enthalpy is -19.1 kcal/mol. Besides, the Tm in data set [2] turned out to be 40.9 °C.
Consider GATCAAAGGCTTGATC ((((((....)))))), for which, in data set [1], the folding enthalpy is -31.5 kcal/mol. Moreover, in data set [2], the Tm was found to be 41 °C.
Consider GATCAAAGGGTTGATC ((((((....)))))), for which the folding enthalpy in data set [1] is -28.3 kcal/mol. Also, in data set [2], the Tm amounted to 39.1 °C.
Turning to GATCAAATACTTGATC ((((((....)))))), in data set [1], the folding enthalpy was -33.2 kcal/mol. In addition, in data set [2], the Tm came to 39.9 °C.
In the case of GATCAAATTGTTGATC ((((((....)))))), the folding enthalpy in data set [1] was -28.3 kcal/mol. Moreover, the Tm in data set [2] was determined as 41.8 °C.
With GATCAACAAATTGATC ((((((....)))))), in data set [1], the folding enthalpy was -31.3 kcal/mol. Further, the Tm in data set [2] came to 36.4 °C.
For the sequence GATCAACAAGTTGATC ((((((....)))))), in data set [1], the folding enthalpy is -34.2 kcal/mol. Further, the Tm in data set [2] is 51.8 °C.
Taken in the same sequence, the figures for GATCAACAATTGATC ((((((...)))))) were -21.6 kcal/mol and 33.4 °C.
As for GATCAACACCTTGATC ((((((....)))))), in data set [1], the folding enthalpy is -32.7 kcal/mol. The Tm in data set [2] is 46.7 °C.
On the same counts, the results for GATCAACAGGTTGATC ((((((....)))))) are -36.2 kcal/mol and 51.4 °C.
Taken in the same sequence, the figures for GATCAACATATTGATC ((((((....)))))) were -30.2 kcal/mol and 42.6 °C.
Taken in the same sequence, the figures for GATCAACCCGTTGATC ((((((....)))))) were -42 kcal/mol and 53 °C.
Regarding GATCAACCGAAAGGTATC (((..(((....)))))), in data set [1], the folding enthalpy was -12.1 kcal/mol. Besides, the Tm in data set [2] stood at 25.6 °C.
Take GATCAACCGATTGATC ((((((....)))))): the folding enthalpy in data set [1] is -32.6 kcal/mol. Also, the Tm in data set [2] was 41.5 °C.
Taken in the same sequence, the figures for GATCAACCGTTGATC ((((((...)))))) were -38.1 kcal/mol and 41.1 °C.
Taken in the same sequence, the figures for GATCAACGAGTTGATC ((((((....)))))) were -51 kcal/mol and 55.6 °C.
For GATCAACGCCTTGATC ((((((....)))))), the folding enthalpy in data set [1] is -26 kcal/mol. The Tm in data set [2] came to 46.1 °C.
Taken in the same sequence, the figures for GATCAACGCTTTGATC ((((((....)))))) were -44.1 kcal/mol and 46.4 °C.
On to GATCAACGTTTTGATC ((((((....)))))), for which the folding enthalpy in data set [1] is -30.4 kcal/mol. The Tm in data set [2] turned out to be 42.8 °C.
In the case of GATCAACTAGTTGATC ((((((....)))))), the folding enthalpy in data set [1] is -38.6 kcal/mol. Besides, the Tm in data set [2] came out at 56.3 °C.
With GATCAACTCTTGATC ((((((...)))))), in data set [1], the folding enthalpy was -35.7 kcal/mol. Besides, the Tm in data set [2] is 42.3 °C.
With GATCAACTCTTTGATC ((((((....)))))), in data set [1], the folding enthalpy was -37.5 kcal/mol. Moreover, in data set [2], the Tm is 45.1 °C.
Taken in the same sequence, the figures for GATCAACTTTTGATC ((((((...)))))) were -30.7 kcal/mol and 43.2 °C.
GATCAAGAATTTGATC ((((((....)))))): in data set [1], the folding enthalpy is -30.8 kcal/mol. Moreover, the Tm in data set [2] came to 49 °C.
On the same counts, the results for GATCAAGAGTTGATC ((((((...)))))) are -24.8 kcal/mol and 37.8 °C.
GATCAAGAGTTTGATC ((((((....)))))): the folding enthalpy in data set [1] was -29.6 kcal/mol. In data set [2], the Tm is 41.4 °C.
In the case of GATCAAGATGTTGATC ((((((....)))))), in data set [1], the folding enthalpy is -28 kcal/mol. The Tm in data set [2] was determined as 43.5 °C.
On the same counts, the results for GATCAAGCAGTTGATC ((((((....)))))) are -31.8 kcal/mol and 46.6 °C.
On the same counts, the results for GATCAAGCGCTTGATC ((((((....)))))) are -51.6 kcal/mol and 55.9 °C.
On the same counts, the results for GATCAAGGAAACTTGACC (.(((((....))))).) are -18.7 kcal/mol and 29.8 °C.
With GATCAAGGAAACTTGGTC ((.((((....)))).)), the folding enthalpy in data set [1] is -30.5 kcal/mol. Besides, the Tm in data set [2] is 41.5 °C.
Taken in the same sequence, the figures for GATCAAGGCGTTGATC ((((((....)))))) were -35.8 kcal/mol and 48.5 °C.
In the case of GATCAAGGGATTGATC ((((((....)))))), in data set [1], the folding enthalpy was -26.9 kcal/mol. Moreover, the Tm in data set [2] worked out at 44.8 °C.
As to GATCAAGGTATTGATC ((((((....)))))), the folding enthalpy in data set [1] was -35.2 kcal/mol. Also, the Tm in data set [2] was found to be 48.7 °C.
Taken in the same sequence, the figures for GATCAAGGTTTTGATC ((((((....)))))) were -29.7 kcal/mol and 45.1 °C.
On the same counts, the results for GATCAAGTAGTTGATC ((((((....)))))) are -31.6 kcal/mol and 46.7 °C.
On the same counts, the results for GATCAAGTCGTTGATC ((((((....)))))) are -39.2 kcal/mol and 48 °C.
